Assay results published in ChEMBL document CHEMBL4152256, “Structure-activity relationship of new antimalarial 1-aryl-3-susbtituted propanol derivatives: Synthesis, preliminary toxicity profiling, parasite life cycle stage studies, target exploration, and targeted delivery” (Eur J Med Chem, 2018).

Columns and labels:
[1] = Genotoxicity in Salmonella typhimurium TA1535 harboring pSK1002 assessed as umu gene induction at 0.125 mg/ml in absence of Sprague-Dawley rat liver S9 fraction after by SOS/umu assay relative to control; assay type: toxicity, organism-based; details: salmonella enterica subsp. enterica serovar typhimurium, read-out: FC
[2] = Genotoxicity in Salmonella typhimurium TA1535 harboring pSK1002 assessed as umu gene induction at 0.016 mg/ml in presence of Sprague-Dawley rat liver S9 fraction after by SOS/umu assay relative to control; assay type: toxicity, organism-based; details: salmonella enterica subsp. enterica serovar typhimurium, read-out: FC
[3] = Genotoxicity in Salmonella typhimurium TA1535 harboring pSK1002 assessed as survival at 0.016 mg/ml in presence of Sprague-Dawley rat liver S9 fraction after by SOS/umu assay relative to control; assay type: toxicity, organism-based; details: salmonella enterica subsp. enterica serovar typhimurium, read-out: Survival
[4] = Genotoxicity in Salmonella typhimurium TA1535 harboring pSK1002 assessed as umu gene induction at 0.002 mg/ml in absence of Sprague-Dawley rat liver S9 fraction after by SOS/umu assay relative to control; assay type: toxicity, organism-based; details: salmonella enterica subsp. enterica serovar typhimurium, read-out: FC
Plasmodium falciparum [5] = experiment: Antiplasmodial activity against multidrug-resistant Plasmodium falciparum FCR-3 by [3H]-hypoxanthine incorporation assay; assay type: functional, organism-based, FCR-3/Gambia; details: Plasmodium falciparum, FCR-3/Gambia
In short: (§1)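 Blood-stage P. falciparum 3D7 and FCR-3 were tested by a modified [3H]-hypoxanthine incorporation assay. Chloroquine was the reference in all runs.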

[6] = Genotoxicity in Salmonella typhimurium TA1535 harboring pSK1002 assessed as umu gene induction at 0.063 mg/ml in presence of Sprague-Dawley rat liver S9 fraction after by SOS/umu assay relative to control; assay type: toxicity, organism-based; details: salmonella enterica subsp. enterica serovar typhimurium, read-out: FC
[7] = Genotoxicity in Salmonella typhimurium TA1535 harboring pSK1002 assessed as survival at 0.001 mg/ml in presence of Sprague-Dawley rat liver S9 fraction after by SOS/umu assay relative to control; assay type: toxicity, organism-based; details: salmonella enterica subsp. enterica serovar typhimurium, read-out: Survival
[8] = Genotoxicity in Salmonella typhimurium TA1535 harboring pSK1002 assessed as survival at 0.125 mg/ml in presence of Sprague-Dawley rat liver S9 fraction after by SOS/umu assay relative to control; assay type: toxicity, organism-based; details: salmonella enterica subsp. enterica serovar typhimurium, read-out: Survival
[9] = Genotoxicity in Salmonella typhimurium TA1535 harboring pSK1002 assessed as survival at 0.004 mg/ml in presence of Sprague-Dawley rat liver S9 fraction after by SOS/umu assay relative to control; assay type: toxicity, organism-based; details: salmonella enterica subsp. enterica serovar typhimurium, read-out: Survival
[10] = Genotoxicity in Salmonella typhimurium TA1535 harboring pSK1002 assessed as umu gene induction at 0.031 mg/ml in absence of Sprague-Dawley rat liver S9 fraction after by SOS/umu assay relative to control; assay type: toxicity, organism-based; details: salmonella enterica subsp. enterica serovar typhimurium, read-out: FC
[11] = Genotoxicity in Salmonella typhimurium TA1535 harboring pSK1002 assessed as survival at 0.008 mg/ml in presence of Sprague-Dawley rat liver S9 fraction after by SOS/umu assay relative to control; assay type: toxicity, organism-based; details: salmonella enterica subsp. enterica serovar typhimurium, read-out: Survival
[12] = Genotoxicity in Salmonella typhimurium TA1535 harboring pSK1002 assessed as survival at 0.002 mg/ml in presence of Sprague-Dawley rat liver S9 fraction after by SOS/umu assay relative to control; assay type: toxicity, organism-based; details: salmonella enterica subsp. enterica serovar typhimurium, read-out: Survival
[13] = Genotoxicity in Salmonella typhimurium TA1535 harboring pSK1002 assessed as umu gene induction at 0.008 mg/ml in presence of Sprague-Dawley rat liver S9 fraction after by SOS/umu assay relative to control; assay type: toxicity, organism-based; details: salmonella enterica subsp. enterica serovar typhimurium, read-out: FC
[14] = Genotoxicity in Salmonella typhimurium TA1535 harboring pSK1002 assessed as umu gene induction at 0.001 mg/ml in presence of Sprague-Dawley rat liver S9 fraction after by SOS/umu assay relative to control; assay type: toxicity, organism-based; details: salmonella enterica subsp. enterica serovar typhimurium, read-out: FC
[15] = Genotoxicity in Salmonella typhimurium TA1535 harboring pSK1002 assessed as umu gene induction at 0.008 mg/ml in absence of Sprague-Dawley rat liver S9 fraction after by SOS/umu assay relative to control; assay type: toxicity, organism-based; details: salmonella enterica subsp. enterica serovar typhimurium, read-out: FC
[16] = Genotoxicity in Salmonella typhimurium TA1535 harboring pSK1002 assessed as umu gene induction at 0.004 mg/ml in absence of Sprague-Dawley rat liver S9 fraction after by SOS/umu assay relative to control; assay type: toxicity, organism-based; details: salmonella enterica subsp. enterica serovar typhimurium, read-out: FC
[17] = Genotoxicity in Salmonella typhimurium TA1535 harboring pSK1002 assessed as survival at 0.002 mg/ml in absence of Sprague-Dawley rat liver S9 fraction after by SOS/umu assay relative to control; assay type: toxicity, organism-based; details: salmonella enterica subsp. enterica serovar typhimurium, read-out: Survival
[18] = Cytotoxicity against human HepG2A16 cells by MTT assay; assay type: cell-based; details: HepG2A16 cells
In short: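 MTT viability assay on HepG2-A16 cells, giving CC50 values.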

[19] = Genotoxicity in Salmonella typhimurium TA1535 harboring pSK1002 assessed as survival at 0.063 mg/ml in absence of Sprague-Dawley rat liver S9 fraction after by SOS/umu assay relative to control; assay type: toxicity, organism-based; details: salmonella enterica subsp. enterica serovar typhimurium, read-out: Survival
[20] = Genotoxicity in Salmonella typhimurium TA1535 harboring pSK1002 assessed as umu gene induction at 0.004 mg/ml in presence of Sprague-Dawley rat liver S9 fraction after by SOS/umu assay relative to control; assay type: toxicity, organism-based; details: salmonella enterica subsp. enterica serovar typhimurium, read-out: FC
[21] = Genotoxicity in Salmonella typhimurium TA1535 harboring pSK1002 assessed as umu gene induction at 0.016 mg/ml in absence of Sprague-Dawley rat liver S9 fraction after by SOS/umu assay relative to control; assay type: toxicity, organism-based; details: salmonella enterica subsp. enterica serovar typhimurium, read-out: FC
[22] = Genotoxicity in Salmonella typhimurium TA1535 harboring pSK1002 assessed as survival at 0.016 mg/ml in absence of Sprague-Dawley rat liver S9 fraction after by SOS/umu assay relative to control; assay type: toxicity, organism-based; details: salmonella enterica subsp. enterica serovar typhimurium, read-out: Survival
[23] = Genotoxicity in Salmonella typhimurium TA1535 harboring pSK1002 assessed as umu gene induction at 0.001 mg/ml in absence of Sprague-Dawley rat liver S9 fraction after by SOS/umu assay relative to control; assay type: toxicity, organism-based; details: salmonella enterica subsp. enterica serovar typhimurium, read-out: FC
Plasmodium falciparum [24] = experiment: Antiplasmodial activity against chloroquine-sensitive Plasmodium falciparum 3D7 by [3H]-hypoxanthine incorporation assay; assay type: functional, organism-based; details: Plasmodium falciparum, 3D7; in short: as §1
[25] = Genotoxicity in Salmonella typhimurium TA1535 harboring pSK1002 assessed as umu gene induction at 0.125 mg/ml in presence of Sprague-Dawley rat liver S9 fraction after by SOS/umu assay relative to control; assay type: toxicity, organism-based; details: salmonella enterica subsp. enterica serovar typhimurium, read-out: FC
[26] = Genotoxicity in Salmonella typhimurium TA1535 harboring pSK1002 assessed as umu gene induction at 0.002 mg/ml in presence of Sprague-Dawley rat liver S9 fraction after by SOS/umu assay relative to control; assay type: toxicity, organism-based; details: salmonella enterica subsp. enterica serovar typhimurium, read-out: FC
[27] = Genotoxicity in Salmonella typhimurium TA1535 harboring pSK1002 assessed as umu gene induction at 0.063 mg/ml in absence of Sprague-Dawley rat liver S9 fraction after by SOS/umu assay relative to control; assay type: toxicity, organism-based; details: salmonella enterica subsp. enterica serovar typhimurium, read-out: FC
[28] = Selectivity index, ratio of CC50 for human HepG2A16 cells by MTT assay to IC50 for multidrug-resistant Plasmodium falciparum FCR-3; assay type: toxicity; details: HepG2A16 cells, read-out: Ratio CC50/IC50
In short: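 HepG2-A16 human hepatoma cells were tested by MTT viability assay to give CC50. Blood-stage activity was measured against the multidrug-resistant P. falciparum FCR-3 strain by [3H]-hypoxanthine incorporation to give IC50. SI = CC50 HepG2 / FCR-3 IC50.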

[29] = Genotoxicity in Salmonella typhimurium TA1535 harboring pSK1002 assessed as umu gene induction at 0.031 mg/ml in presence of Sprague-Dawley rat liver S9 fraction after by SOS/umu assay relative to control; assay type: toxicity, organism-based; details: salmonella enterica subsp. enterica serovar typhimurium, read-out: FC

| SMILES | fold induction at 0.016 mg/ml [2] | viability at 0.016 mg/ml [3] | fold induction at 0.002 mg/ml [4] | IC50 (Plasmodium falciparum [5]) | fold induction at 0.063 mg/ml [6] | viability at 0.001 mg/ml [7] | viability at 0.004 mg/ml [9] | fold induction at 0.031 mg/ml [10] | viability at 0.008 mg/ml [11] | viability at 0.002 mg/ml [12] | fold induction at 0.008 mg/ml [13] | fold induction at 0.001 mg/ml [14] | fold induction at 0.008 mg/ml [15] | fold induction at 0.004 mg/ml [16] | viability at 0.002 mg/ml [17] | CC50 [18] | viability at 0.063 mg/ml [19] | fold induction at 0.004 mg/ml [20] | fold induction at 0.016 mg/ml [21] | viability at 0.016 mg/ml [22] | other results |
| --- | --- | --- | --- | --- | --- | --- | --- | --- | --- | --- | --- | --- | --- | --- | --- | --- | --- | --- | --- | --- | --- |
| N#Cc1ccc(N2CCC(NCCC(O)c3ccc(F)c4ccccc34)CC2)c(Cl)c1 (centres undefined) | 0.6 | 38.5% | 1 | 90 nM | 0.2 | 154% | 169% | 0.5 | 35.1% | 148% | 1.1 | 0.9 | 0.8 | 1 | 117% | 7950 nM | 55.4% | 0.5 | 0.6 | 36.8% | fold induction at 0.125 mg/ml [1]: 0.1; viability at 0.125 mg/ml [8]: 134%; fold induction at 0.001 mg/ml [23]: 1; IC50 (Plasmodium falciparum [24]): 150 nM; fold induction at 0.125 mg/ml [25]: 0.1; fold induction at 0.002 mg/ml [26]: 0.8; fold induction at 0.063 mg/ml [27]: 0.3; selectivity ratio [28]: 88 |
| N#Cc1ccc(N2CCC(NCCC(O)c3ccc(F)c4ccccc34)CC2)c(Br)c1 (centres undefined) | 1.9 | 80.2% | 1.4 | 70 nM | 0.6 | 87.2% | 97.5% | 1.5 | 87.4% | 65.3% | 1 | 0.9 | 2.2 | 1.4 | 106% | 9870 nM | 42.6% | 0.9 | 2.1 | 18.6% | fold induction at 0.031 mg/ml [29]: 1.2; fold induction at 0.001 mg/ml [23]: 1.3; IC50 (Plasmodium falciparum [24]): 220 nM; fold induction at 0.002 mg/ml [26]: 0.8; fold induction at 0.063 mg/ml [27]: 0.6; selectivity ratio [28]: 141 |
